Columns and labels:
Sulfotransferase 1E1 = biological target: T1, Sulfotransferase 1E1 (Bos taurus, UniProt P19217); test: Inhibition of bovine estrogen sulfotransferase by the compound
T1 sequence (P19217 whole entry): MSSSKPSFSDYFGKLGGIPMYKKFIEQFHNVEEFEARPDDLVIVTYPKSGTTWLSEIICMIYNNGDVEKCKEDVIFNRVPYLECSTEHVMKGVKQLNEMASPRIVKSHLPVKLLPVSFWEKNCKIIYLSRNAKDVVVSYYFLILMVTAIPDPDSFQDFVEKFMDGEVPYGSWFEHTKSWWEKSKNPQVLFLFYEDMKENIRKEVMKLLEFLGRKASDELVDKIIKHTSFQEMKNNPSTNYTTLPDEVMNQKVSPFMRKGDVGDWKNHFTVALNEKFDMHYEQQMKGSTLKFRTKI
Outline: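 Inhibitor was present at a fixed concentration in 90% aqueous Me2SO. Ki values were derived with relationships for competitive inhibitors.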

MCF7 [1] = test: Concentration required for 50% Inhibition of human breast cancer cell line MCF-7; assay type: functional; conditions: read-out: ID50 (the source's name)
Outline: (§1)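 Human breast cancer cells were grown in glass vials in medium with 5% calf serum and treated in log phase. Compounds were dissolved in Me2SO and diluted in medium to a final solvent concentration of at most 0.2%. Growth was followed over 2-3 days, or 5 days where noted. IC30 and IC50 are the concentrations giving 30% and 50% growth inhibition. Values average two or more experiments.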

MCF7 [2] = test: Concentration required for 30% Inhibition of human breast cancer cell line MCF-7; assay type: functional; outline: as §1
P388 [3] = test: (§2) Concentration required for 50% Inhibition of P388 murine leukemia cells; assay type: functional; conditions: Mus musculus, read-out: ID50 (the source's name)
Outline: (§3)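 Exponentially growing P388 murine leukemia cells were kept in medium with 10% horse serum and 1 μM mercaptoethanol. They were exposed to graded drug levels, and total cell numbers were counted 24 h later. IC50 is the concentration inhibiting growth by 50% over the test period.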

MCF7 [4] = test: Inhibition of human breast cancer cell line MCF-7; assay type: functional; conditions: for IC50: read-out: ID50 (the source's name)
Outline: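 MCF-7 breast cancer cells were grown in sterile glass scintillation vials in medium with 5% calf serum and treated in log phase. Compounds were dissolved in Me₂SO and diluted in medium, with final solvent ≤0.2%. Growth was measured over 2-3 days, or 5 days where footnoted. IC₃₀/IC₅₀ is the concentration inhibiting growth by 30/50% over the test period, averaged from two or more experiments.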

MCF7 [5] = test: Concentration required for 30% Inhibition of human breast cancer cell line MCF-7; NA means no inhibition at -20 concentration; assay type: functional, cell-based; outline: as §1
P388 [6] = test: as §2; assay type: functional, Mus musculus; outline: as §3

Row | SMILES | Ki (Sulfotransferase 1E1) | IC50 (MCF7 [1]) | ID30 (MCF7 [2]) | IC50 (P388 [3]) | also measured
1 | C[C@]12CC[C@@H]3c4ccc(OCCOC[C@H]5OC(n6cnc7c(N)ncnc76)[C@H](O)[C@@H]5O)c([N+](=O)[O-])c4CC[C@H]3[C@@H]1CCC2=O (stereo not given in full) | 32 µM | > 10 µM | 11 µM | 70 µM | 
2 | C[C@]12CC[C@@H]3c4ccc(OP(=O)(O)OP(=O)(O)OC[C@H]5O[C@@H](n6c(Br)nc7c(N)ncnc76)[C@H](O)[C@@H]5OP(=O)(O)O)cc4CC[C@H]3[C@@H]1CCC2=O | 0.25 µM |  |  |  | 
3 | O=c1[nH]cc(F)c(=O)[nH]1 [FLUOROURACIL] |  |  |  |  | ID30 (MCF7 [4]): 0.2 µM; IC50 (MCF7 [4]): 0.3 µM
4 | C[C@]12CC[C@@H]3c4ccc(OCCCn5cnc6c(N)ncnc65)cc4CC[C@H]3[C@@H]1CCC2=O | 1000 µM |  |  |  | ID30 (MCF7 [5]): Not Active
5 | C[C@]12CC[C@@H]3c4ccc(OCCCCn5cnc6c(N)ncnc65)c([N+](=O)[O-])c4CC[C@H]3[C@@H]1CCC2=O | 140 µM | 4 µM | 2.1 µM |  | ID50 (P388 [6]): 5 µM
6 | C[C@]12CC[C@@H]3c4ccc(OCCCOC[C@H]5OC(n6cnc7c(N)ncnc76)[C@H](O)[C@@H]5O)c([N+](=O)[O-])c4CC[C@H]3[C@@H]1CCC2=O (stereo not given in full) | 84 µM | 6.4 µM | 3.6 µM | 15 µM | 
7 | C[C@]12CC[C@@H]3c4ccc(OCCn5cnc6c(N)ncnc65)c([N+](=O)[O-])c4CC[C@H]3[C@@H]1CCC2=O | 1000 µM | 10 µM | 7.8 µM | 30 µM | 
8 | C[C@]12CC[C@@H]3c4ccc(OCCCn5cnc6c(N)ncnc65)c([N+](=O)[O-])c4CC[C@H]3[C@@H]1CCC2=O | 350 µM |  |  |  | ID30 (MCF7 [5]): Not Active
9 | COc1ccc2c(c1[N+](=O)[O-])CC[C@@H]1[C@@H]2CC[C@]2(C)C(=O)CC[C@@H]12 |  |  |  |  | ID30 (MCF7 [4]): >10 µM; IC50 (MCF7 [4]): > 10 µM
